In ChEMBL document CHEMBL3826896, “Synthesis of lignan conjugates via cyclopropanation: Antimicrobial and antioxidant studies” (Bioorg Med Chem Lett, 2016) one finds MIC and Activity data, which are given here for 16 molecules.

In brackets after ≈: the same amount, converted by molar mass.

The test system of series [1] is Cryptococcus neoformans. The series can be described thus: Antimicrobial activity against Cryptococcus neoformans after 72 hrs by broth dilution method. Type of series: functional. In short, it runs like this: (§1)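 MIC by broth dilution in triplicate, reported as mean ± SD. Panel: bacteria S. aureus, S. pyogenes, E. coli; fungi C. neoformans, A. niger, A. flavus. Ciprofloxacin served as positive control for bacteria and nystatin for fungi. DMSO was the solvent and solvent control.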

In series [2] the test system is Staphylococcus aureus. Description: Antimicrobial activity against Staphylococcus aureus after 24 hrs by broth dilution method. Type of series: functional. In short, it runs like this: as §1
For orientation: In broth dilution the organism is exposed to a series of concentrations in liquid medium.

Series [3] can be described thus: Antioxidant activity assessed as hydroxyl radical scavenging activity at 20 ug/ml after 60 mins relative to control. Conditions: 1 h. Type of series: physicochemical. Put shortly: (§2)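 Radical scavenging measured in vitro by DPPH and by hydroxyl radical scavenging assays. Each run in triplicate at five concentrations, reported as mean ± SD of three replicates.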

Series [4] has as its system Streptococcus pyogenes. The series can be described thus: Antimicrobial activity against Streptococcus pyogenes after 24 hrs by broth dilution method. Type of series: functional. Put shortly:
as §1

The nature of series [5]: Antioxidant activity assessed as hydroxyl radical scavenging activity at 60 ug/ml after 60 mins relative to control. Type of series: physicochemical. To be noted: 1 h. Put shortly:
as §2

A short description of series [6]: Antioxidant activity assessed as hydroxyl radical scavenging activity at 80 ug/ml after 60 mins relative to control. To be noted: 1 h. Type of series: physicochemical. In short, it runs like this:
as §2

Series [7] deals with Aspergillus flavus. Description: Antimicrobial activity against Aspergillus flavus after 72 hrs by broth dilution method. Type of series: functional. Put shortly: as §1
Series [8] is described as follows: Antioxidant activity assessed as DPPH radical scavenging activity at 100 ug/ml after 20 mins by spectrophotometry relative to control. Type of series: physicochemical. Put shortly:
as §2

A short description of series [9]: Antioxidant activity assessed as hydroxyl radical scavenging activity at 100 ug/ml after 60 mins relative to control. Type of series: physicochemical. Conditions: 1 h. In short, it runs like this:
as §2

Series [10] can be described thus: Antioxidant activity assessed as hydroxyl radical scavenging activity at 40 ug/ml after 60 mins relative to control. Type of series: physicochemical. To be noted: 1 h. Put shortly: as §2
The nature of series [11]: Antioxidant activity assessed as DPPH radical scavenging activity at 20 ug/ml after 20 mins by spectrophotometry relative to control. Type of series: physicochemical. In short, it runs like this: as §2
For orientation: The DPPH test is a chemical assay of radical scavenging.

Series [12] is described as follows: Antioxidant activity assessed as DPPH radical scavenging activity at 80 ug/ml after 20 mins by spectrophotometry relative to control. Type of series: physicochemical. Put shortly:
as §2

Series [13] is described as follows: Antioxidant activity assessed as DPPH radical scavenging activity at 40 ug/ml after 20 mins by spectrophotometry relative to control. Type of series: physicochemical. In short, it runs like this:
as §2

The nature of series [14]: Antioxidant activity assessed as DPPH radical scavenging activity at 60 ug/ml after 20 mins by spectrophotometry relative to control. Type of series: physicochemical. Put shortly: as §2
Series [15] concerns Aspergillus niger. The series can be described thus: Antimicrobial activity against Aspergillus niger after 72 hrs by broth dilution method. Type of series: functional. Put shortly: as §1
Series [16] deals with Escherichia coli. The series can be described thus: Antimicrobial activity against Escherichia coli after 24 hrs by broth dilution method. Type of series: functional. Put shortly: as §1

For orientation: MIC means the least concentration at which growth counts as inhibited. As to `CCOC(=O)[C@@H]1CC(=O)c2sccc2[C@H]1c1ccccc1OC`, the MIC in series [1] amounted to 25 µg/mL (≈ 75.7 µM); in series [2], 25 µg/mL (≈ 75.7 µM); in series [4], 50 µg/mL (≈ 151 µM); in [7], 50 µg/mL (≈ 151 µM); in [15], 25 µg/mL (≈ 75.7 µM); in series [16] it was 50 µg/mL (≈ 151 µM). Further, the Activity came to 11.87% in series [3]; 22.76% in series [5]; 29.77% in [6]; 21.65% in [8]; 31.56% in series [9]; 15.98% in [10]. The Activity is 10.76% in series [11], 19.65% in [12], 13.54% in series [13] and 17.76% in series [14].

Turning to `O=C(O)c1cn(C2CC2)c2cc(N3CCNCC3)c(F)cc2c1=O` [CIPROFLOXACIN], the MIC stood at 50 µg/mL (≈ 151 µM) in series [4] and 25 µg/mL (≈ 75.4 µM) in series [16].

In the case of `CCOC(=O)[C@@H]1CC(=O)c2sccc2[C@H]1c1ccc(OC)cc1`, the MIC stood at 50 µg/mL (≈ 151 µM) in [1]; 50 µg/mL (≈ 151 µM) in series [2]; 25 µg/mL (≈ 75.7 µM) in series [4]; 50 µg/mL (≈ 151 µM) in [7]; 25 µg/mL (≈ 75.7 µM) in [15]; 50 µg/mL (≈ 151 µM) in [16]. Moreover, the Activity is reported as 13.03% in [3]; 24.76% in series [5]; 30.98% in series [6]; 26.22% in series [8]; 34.09% in series [9]; 17.98% in series [10]. The Activity stood at 15.02% in series [11], 23.92% in series [12], 16.71% in series [13] and 20.31% in series [14].

Turning to `CCOC(=O)C1C(C(=O)c2cccs2)C1c1ccc(OC)cc1OC` (configuration not stated), the minimal inhibitory concentration (MIC) in series [1] came to 25 µg/mL (≈ 69.4 µM); in series [2], 25 µg/mL (≈ 69.4 µM); in series [4], 25 µg/mL (≈ 69.4 µM); in [7] it was 50 µg/mL (≈ 139 µM); in series [15], 50 µg/mL (≈ 139 µM); in series [16], 25 µg/mL (≈ 69.4 µM).

`CCOC(=O)[C@@H]1CC(=O)c2sccc2[C@H]1c1ccc(OCC)cc1`: the MIC in series [1] came out at 25 µg/mL (≈ 72.6 µM); in series [2] it was 75 µg/mL (≈ 218 µM); in series [4] it was 50 µg/mL (≈ 145 µM); in series [7] it was 100 µg/mL (≈ 290 µM); in series [15], 75 µg/mL (≈ 218 µM); in series [16], 50 µg/mL (≈ 145 µM). Further, the Activity in series [3] turned out to be 15.43%; in series [5] it was 26.98%; in series [6], 34.13%; in series [8], 28.96%; in [9], 37.99%; in series [10], 19.76%. The Activity is recorded as 17.08% in [11], 25.43% in series [12], 18.54% in series [13] and 22.87% in series [14].

Regarding `CCOC(=O)C1C(C(=O)c2cccs2)C1c1ccc(OCC)cc1` (configuration not stated), the minimal inhibitory concentration (MIC) in series [1] was found to be 12.5 µg/mL (≈ 36.3 µM); in series [2], 12.5 µg/mL (≈ 36.3 µM); in series [4] it was 25 µg/mL (≈ 72.6 µM); in series [7], 25 µg/mL (≈ 72.6 µM); in series [15], 12.5 µg/mL (≈ 36.3 µM); in [16], 25 µg/mL (≈ 72.6 µM).

Regarding `CCOC(=O)C1C(C(=O)c2cccs2)C1c1ccccc1OC` (configuration not stated), the minimal inhibitory concentration (MIC) in [1] was determined as 75 µg/mL (≈ 227 µM); in series [2], 50 µg/mL (≈ 151 µM); in [4], 100 µg/mL (≈ 303 µM); in series [7], 25 µg/mL (≈ 75.7 µM); in series [15], 75 µg/mL (≈ 227 µM); in [16] it was 75 µg/mL (≈ 227 µM).

On to NYSTATIN, for which the minimal inhibitory concentration (MIC) in [1] was 25 µg/mL; in [7] it was 50 µg/mL; in series [15] it was 50 µg/mL.

On to `O=C1O[C@H]([C@@H](O)CO)C(O)=C1O` [ASCORBIC ACID], for which the Activity in series [8] came to 28.65%; in [11], 15.08%; in series [12], 24.25%; in [13], 16.87%; in series [14], 21.98%.

Take `CCOC(=O)[C@@H]1CC(=O)c2sccc2[C@H]1c1cc(OC)cc(OC)c1`: the MIC in [1] was 12.5 µg/mL (≈ 34.7 µM); in [2], 12.5 µg/mL (≈ 34.7 µM); in series [4] it was 25 µg/mL (≈ 69.4 µM); in series [7] it was 25 µg/mL (≈ 69.4 µM); in [15], 25 µg/mL (≈ 69.4 µM); in [16], 12.5 µg/mL (≈ 34.7 µM). The Activity came to 16.76% in [3]; 29.65% in [5]; 36.32% in series [6]; 31.54% in series [8]; 41.5% in series [9]; 20.65% in series [10]. For the same molecule, the Activity in series [11] was 18.56%; in [12] it was 27.43%; in series [13], 19.97%; in series [14], 24.76%.

Take `CCOC(=O)C1C(C(=O)c2cccs2)C1c1ccc(OC)cc1` (configuration not stated): the MIC worked out at 50 µg/mL (≈ 151 µM) in [1]; 50 µg/mL (≈ 151 µM) in series [2]; 50 µg/mL (≈ 151 µM) in series [4]; 100 µg/mL (≈ 303 µM) in [7]; 100 µg/mL (≈ 303 µM) in series [15]; 50 µg/mL (≈ 151 µM) in series [16].

In the case of `CCOC(=O)[C@@H]1CC(=O)c2sccc2[C@H]1c1ccc(OC)cc1OC`, the MIC turned out to be 50 µg/mL (≈ 139 µM) in series [1]; 50 µg/mL (≈ 139 µM) in series [2]; 50 µg/mL (≈ 139 µM) in [4]; 75 µg/mL (≈ 208 µM) in series [7]; 100 µg/mL (≈ 277 µM) in [15]; 75 µg/mL (≈ 208 µM) in [16]. Further, the Activity in series [3] is recorded as 10.05%; in series [5], 19.87%; in series [6], 23.87%; in series [8] it was 20.76%; in series [9], 26.82%; in series [10] it was 12.76%. Moreover, the Activity in series [11] turned out to be 9.76%; in series [12], 18.64%; in series [13] it was 11.76%; in series [14], 14.98%.

On to `CCOC(=O)[C@@H]1CC(=O)c2sccc2[C@H]1c1ccc(OC)c(OC)c1`, for which the MIC in [1] was 25 µg/mL (≈ 69.4 µM); in series [2], 50 µg/mL (≈ 139 µM); in series [4] it was 50 µg/mL (≈ 139 µM); in series [7] it was 50 µg/mL (≈ 139 µM); in series [15], 25 µg/mL (≈ 69.4 µM); in series [16], 25 µg/mL (≈ 69.4 µM). Moreover, the Activity was 12.23% in series [3]; 24.07% in [5]; 30.37% in series [6]; 25.54% in series [8]; 34.02% in series [9]; 16.64% in series [10]. Also, the Activity stood at 14.65% in series [11], 22.87% in series [12], 14.76% in [13] and 20.93% in series [14].

Consider `CCOC(=O)C1C(C(=O)c2cccs2)C1c1ccc(OC)c(OC)c1` (configuration not stated), for which the minimal inhibitory concentration (MIC) is 25 µg/mL (≈ 69.4 µM) in series [1]; 25 µg/mL (≈ 69.4 µM) in series [2]; 50 µg/mL (≈ 139 µM) in series [4]; 50 µg/mL (≈ 139 µM) in [7]; 25 µg/mL (≈ 69.4 µM) in [15]; 25 µg/mL (≈ 69.4 µM) in series [16].

As for `COc1ccc(O)c(C(C)(C)C)c1.COc1ccc(O)cc1C(C)(C)C` [BUTYLATED HYDROXYANISOLE], the Activity in series [3] is on record as 13.87%; in series [5], 25.58%; in series [6], 32.03%; in [9] it was 36.87%; in series [10], 17.95%.

Consider `CCOC(=O)C1C(C(=O)c2cccs2)C1c1cc(OC)cc(OC)c1` (configuration not stated), for which the MIC in series [1] is 50 µg/mL (≈ 139 µM); in series [2] it was 50 µg/mL (≈ 139 µM); in [4] it was 75 µg/mL (≈ 208 µM); in [7], 75 µg/mL (≈ 208 µM); in [15] it was 50 µg/mL (≈ 139 µM); in series [16], 75 µg/mL (≈ 208 µM).
